Results as given in ChEMBL document CHEMBL1140264, “Sulfur-substituted alpha-alkyl phenethylamines as selective and reversible MAO-A inhibitors: biological activities, CoMFA analysis, and active site modeling” (J Med Chem, 2005).

Tests used:
[1] = biological target: T1, Amine oxidase [flavin-containing] A (Rattus norvegicus, UniProt P21396); experiment: Inhibitory concentration against monoamine oxidase A in rat brain mitochondrial suspension; assay type: tissue-based
T1 sequence (P21396 whole entry): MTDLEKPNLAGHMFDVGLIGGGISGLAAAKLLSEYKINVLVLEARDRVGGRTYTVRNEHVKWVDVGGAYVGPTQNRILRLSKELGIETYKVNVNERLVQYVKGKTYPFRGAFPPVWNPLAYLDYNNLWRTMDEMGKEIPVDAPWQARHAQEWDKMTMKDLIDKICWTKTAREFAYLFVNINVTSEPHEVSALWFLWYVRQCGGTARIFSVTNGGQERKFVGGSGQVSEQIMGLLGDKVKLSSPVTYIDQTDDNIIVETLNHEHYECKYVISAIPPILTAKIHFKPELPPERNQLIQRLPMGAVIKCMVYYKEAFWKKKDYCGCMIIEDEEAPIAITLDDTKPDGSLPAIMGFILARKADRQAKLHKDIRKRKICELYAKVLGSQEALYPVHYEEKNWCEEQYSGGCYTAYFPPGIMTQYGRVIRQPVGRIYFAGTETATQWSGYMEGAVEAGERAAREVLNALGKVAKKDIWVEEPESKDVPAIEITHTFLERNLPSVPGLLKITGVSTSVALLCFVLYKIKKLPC
Procedure, shortened: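 Crude brain mitochondrial suspension from male Sprague-Dawley rats (180-220 g). MAO-A substrate 5-HT 100 µM; substrate and deaminated metabolite measured by HPLC with electrochemical detection. Inhibition relative to enzyme treated identically without inhibitor. IC50 from % inhibition vs -log[I] curves, 5-8 concentrations each in triplicate; mean ± SD of at least two independent experiments.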

[2] = biological target: T1, Amine oxidase [flavin-containing] A; experiment: Percent inhibition of rat brain monoamine oxidase A in mitochondrial suspension after 10 minutes pre-incubation and washing at 10e-7 M
Procedure, shortened: (§1)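 Crude rat brain mitochondrial suspension preincubated 10 min with inhibitor, then washed three times by centrifugation and resuspension. MAO-A activity measured before and after washing by HPLC-ED with 5-HT (100 µM) as selective substrate, against control preparations. Mean ± SD of triplicate determinations.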

[3] = biological target: T1, Amine oxidase [flavin-containing] A; experiment: Percent inhibition of rat brain monoamine oxidase A in mitochondrial suspension after 10 minutes pre-incubation before washing at 10e-7 M; procedure, shortened: as §1
[4] = biological target: T1, Amine oxidase [flavin-containing] A; experiment: Percent inhibition of rat brain monoamine oxidase A in mitochondrial suspension with 30 minutes pre-incubation at 10e-7 M; conditions: 0.5 h
[5] = biological target: T1, Amine oxidase [flavin-containing] A; experiment: Percent inhibition of rat brain monoamine oxidase A in mitochondrial suspension without pre-incubation at 10e-7 M

| Compound | IC50 [1] [µM] | further results |
| --- | --- | --- |
| COc1cc(SC(C)C)c(OC)cc1CC(C)N (configuration not stated) | 27.3 |  |
| CCOc1ccc(CC(C)N)cc1 (configuration not stated) | 0.2 |  |
| CCCSc1cc(OC)c(CC(C)NC)cc1OC (configuration not stated) | 0.3 |  |
| COc1cc(SC)cc(OC)c1CC(C)N (configuration not stated) | 0.3 |  |
| CCC(Cc1cc(OC)c(SC)cc1OC)NC (configuration not stated) | 15.5 |  |
| COc1cc(Cl)c(CC(C)N)c(OC)c1 (configuration not stated) | 0.07 | Inhibition [2]: 0%; Inhibition [3]: 58% |
| CCSc1cc(OC)c(CC(C)NC)cc1OC (configuration not stated) | 1.4 |  |
| CCCSc1cc(OC)c(CC(N)CC)cc1OC (configuration not stated) | 7.6 |  |
| CCSc1cc(OC)c(CC(C)N)c(OC)c1 (configuration not stated) | 0.08 | Inhibition [2]: 0%; Inhibition [4]: 33%; Inhibition [5]: 23.7%; Inhibition [3]: 40% |
| CNC(C)Cc1cc(OC)c(SC)cc1OC (configuration not stated) | 1.8 |  |
| CC(C)CSc1ccc(CC(C)N)cc1 (configuration not stated) | 0.4 |  |
| CCCCSc1cc(OC)c(CC(C)N)cc1OC (configuration not stated) | 2.9 |  |
| CCC(N)Cc1cc(OC)c(SC)cc1OC (configuration not stated) | 30.9 |  |
| CCSc1cc(OC)c(CC(CC)NC)cc1OC (configuration not stated) | 4.5 |  |
| CCCCCSc1cc(OC)c(CC(C)N)cc1OC (configuration not stated) | 14.3 |  |
| CCCSc1cc(OC)c(CC(CC)NC)cc1OC (configuration not stated) | 1.4 |  |
| COc1cc(SCCc2ccccc2)c(OC)cc1CC(C)N (configuration not stated) | > 100 |  |
| CCSc1ccc(CC(C)N)cc1 (configuration not stated) | 0.1 |  |
| COc1ccc(CC(C)N)cc1OC (configuration not stated) | 20 |  |

| Compound | IC50 [1] [µM] | further results |
| --- | --- | --- |
| COc1ccc(CC(C)N)c(OC)c1 (configuration not stated) | 0.6 |  |
| COc1cc(Br)c(CC(C)N)cc1OC (configuration not stated) | 9.3 |  |
| COc1cc(OC)c(CC(C)N)cc1Br (configuration not stated) | 13 |  |
| CCSc1cc(OC)c(CC(C)N)cc1OC (configuration not stated) | 3.8 |  |
| COc1cc(OC)c(CC(C)N)c(OC)c1 (configuration not stated) | 0.4 |  |
| CCCSc1cc(OC)c(CC(C)N)cc1OC (configuration not stated) | 2.4 | Inhibition [2]: 0%; Inhibition [4]: 20%; Inhibition [5]: 15.7%; Inhibition [3]: 20% |
| CC(N)Cc1ccc(Cl)cc1 (configuration not stated) | 4 |  |
| CCSc1cc(OC)c(CC(N)CC)cc1OC (configuration not stated) | 11.8 |  |
| COc1cc(SC)c(OC)cc1CC(C)N (configuration not stated) | 5.2 |  |
| COc1cc(CC(C)N)c(OC)cc1I (configuration not stated) | 44 |  |
| COc1cc(C(F)(F)F)c(OC)cc1CC(C)N (configuration not stated) | > 100 |  |
| COc1cc(CC(C)N)c(OC)cc1N (configuration not stated) | > 100 |  |
| COc1cc([N+](=O)[O-])c(OC)cc1CC(C)N (configuration not stated) | > 100 |  |
| COc1ccc(OC)c(CC(C)N)c1 (configuration not stated) | > 100 |  |
| CSc1ccc(CC(C)N)cc1 (configuration not stated) [4-METHYLTHIOAMPHETAMINE] | 0.2 |  |
| COc1cc(CC(C)N)c(OC)cc1Br (configuration not stated) [BROLAMFETAMINE] | 100 |  |
| COc1cc(CC(C)N)c(OC)cc1C (configuration not stated) [DOM] | 24 |  |
| COc1ccc(CC(C)N)cc1 (configuration not stated) [PARA-METHOXYAMPHETAMINE] | 0.3 |  |
